Bioassay records: PubChem BioAssay, The Scripps Research Institute Molecular Screening Center
Shown are actives, neighbours in structure and some others; about 3.2% of the full set was active somewhere.
TRPML3 agonist = human TRPML3 channel agonists, primary screen, cell-based, HEK293 TRPML3-YFP, Fluo-8 calcium fluorescence, 3 µM. Mucolipin-3 (Homo sapiens), Q8TDD5. 100% = the carbachol control signal. activation, % at 3 µM. 0.29% of 220,000 active. AID 1448, 2008;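 active = activation above its plate's cutoff, the mean activation of the plate's test wells plus 3 SD, cut at about 12% in these data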
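Test system: HEK293 cells stably carrying human TRPML3-YFP; Doses: single dose, 3 µM final nominal compound, 0.3% DMSO final; Schedule: dye loading 1 h 37 °C then 30 min ambient, 125 s read; Technique: Fluo-8 calcium fluorescence; Benchmarks: high control carbachol 87 µM, low control DMSO.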
GPR7 antag = GPR7 receptor antagonists, primary screen, cell-based, fluorescence, single concentration | GPR7-expressing cells, fluorescence antagonist assay | 1.1% of 290,000 active | AID 1861, 2009 | Neuropeptides B/W receptor type 1 (Homo sapiens), P48145 | inhibition, % at 4.4 µM; in the data active = inhibition above about 16%, passing the limit was not always enough;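 also: cells stimulated with the agonist NPW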
Target sequence (P48145 whole entry, looked up): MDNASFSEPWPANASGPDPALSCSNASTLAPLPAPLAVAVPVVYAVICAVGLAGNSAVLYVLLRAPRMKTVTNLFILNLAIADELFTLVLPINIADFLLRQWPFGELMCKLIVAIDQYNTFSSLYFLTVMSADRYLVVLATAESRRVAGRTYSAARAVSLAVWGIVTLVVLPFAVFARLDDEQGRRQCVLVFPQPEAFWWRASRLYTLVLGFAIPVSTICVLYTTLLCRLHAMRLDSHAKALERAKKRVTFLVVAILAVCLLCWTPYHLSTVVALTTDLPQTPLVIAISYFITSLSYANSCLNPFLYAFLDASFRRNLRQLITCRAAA
OX1R antag-1 = antagonists of human orexin 1 receptor (OX1R); Orexin/Hypocretin receptor type 1 (Homo sapiens), O43613; OX1R-expressing cells, FRET antagonist read-out; inhibition, % at 6.6 µM; 1.8% of 330,000 active; AID 485270, 2010; in the data active = inhibition mostly above about 38%, no sharp cut-off; inactive = mostly below about 40%
CHO parental Ca = ATP-evoked calcium signal inhibitors, parental CHO, primary screen, counter-screen for OX1R antagonist project, cell-based, fluorescence, Fluo-8 calcium dye; parental CHO-K1, ATP-induced calcium, Fluo-8 fluorescence; inhibition, % at 5.6 µM; 0.63% of 330,000 active;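 active = inhibition above that plate's mean sample inhibition plus 3 SD, cut at about 26% in these data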
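test system = CHO parental line | reagent = ATP stimulus | measured by = intracellular calcium via Fluo-8 no-wash fluorescent dye | control set = ATP and no-ATP DMSO wells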
OX1R antag-2 = OX1R (HCRTR1) antagonists, primary screen, fluorescence, CHO/OX1R cells, Fluo-8 calcium, orexin A. 0.43% of 330,000 active. Fluo-8 calcium fluorescence. Orexin/Hypocretin receptor type 1 (Homo sapiens), O43613. inhibition, % at 5 µM;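 active = inhibition above its plate's threshold, mean inhibition of all tested compounds on the plate plus 3 SD, cut at about 37% in these data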
TRPN1 ag = zebrafish TRPN1 channel agonists, primary screen, cell-based, HEK293, calcium fluorescence; transient receptor potential cation channel N1 (TRPN1/NompC), Danio rerio; HEK293 zebrafish TRPN1-YFP, Fluo-8 calcium fluorescence; 100% = response to 87 µM carbachol; activation, % at 3 µM; 0.18% of 220,000 active;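 active = activation above its plate's cutoff, the mean activation of test wells on that plate plus 3 SD, cut at about 19% in these data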
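System: zebrafish TRPN1-YFP in HEK293 cells / Dosing: 3 µM single point / Timing: dye loading 1 h at 37 °C, then 30 min room temperature / Signal: Fluo-8 calcium fluorescence, excitation 470-495 nm, emission 515-575 nm / Read-out basis: percent activation from peak over basal fluorescence ratio, control-normalized / Control set: high carbachol 87 µM, low DMSO alone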
Hits are given with their value.

Screening Cc1n[nH]c(=O)c2c(NC(=O)CSc3nn(-c4ccccc4)c(=S)s3)oc(C)c12 returned OX1R antag-1 inactive, CHO parental Ca inactive and OX1R antag-2 inactive.
For COc1ccccc1CNC(=O)c1ccc2nc3[nH]c4ccccc4c3nc2c1 the results were TRPML3 agonist inactive, GPR7 antag inactive, OX1R antag-1 47, CHO parental Ca inactive, OX1R antag-2 inactive and TRPN1 ag inactive.
O=C(N/N=C/c1ccc([N+](=O)[O-])o1)C1CCCC1 was read as GPR7 antag inactive, OX1R antag-1 91.2, CHO parental Ca inactive and OX1R antag-2 inactive.
Screening CCOCCCNC(=O)CN1C(=O)/C(=C\c2ccc(C)cc2)Sc2ccccc21 returned TRPML3 agonist inactive, GPR7 antag inactive, OX1R antag-1 inactive, CHO parental Ca inactive, OX1R antag-2 inactive and TRPN1 ag inactive.
O=C(NCC1CCCN(C(=O)CN2CCCCC2)C1)c1ccccc1Cl (centres undefined) was read as TRPML3 agonist inactive, GPR7 antag inactive, OX1R antag-1 inactive, CHO parental Ca inactive, OX1R antag-2 inactive and TRPN1 ag inactive.
`Cc1ccc(C(=O)N/C(=C/c2ccc(-c3ccc([N+](=O)[O-])cc3)o2)C(=O)NCCCN(C)C)cc1` gave OX1R antag-1 inactive, CHO parental Ca inactive and OX1R antag-2 inactive.
`COc1cc(NC(=O)c2ccc3c(c2)S(=O)(=O)N=C2CCCCCN23)cc(OC)c1` gave OX1R antag-1 inactive, CHO parental Ca inactive and OX1R antag-2 inactive.
CS(=O)(=O)NCCCNc1ccc(Cl)cc1[N+](=O)[O-] was read as TRPML3 agonist inactive, GPR7 antag inactive, OX1R antag-1 43, CHO parental Ca inactive, OX1R antag-2 inactive and TRPN1 ag inactive.
CC(=O)Nc1ccc(S(=O)(=O)Oc2ccccc2N2CCCCC2)cc1 was read as TRPML3 agonist inactive, GPR7 antag 20, OX1R antag-1 inactive, CHO parental Ca inactive, OX1R antag-2 inactive and TRPN1 ag inactive.
`CC(Oc1ccc(F)cc1)C(O)CCN(C)C` (centres undefined) gave TRPML3 agonist inactive, GPR7 antag inactive, OX1R antag-1 inactive, CHO parental Ca inactive, OX1R antag-2 inactive and TRPN1 ag inactive.
Screening O=C(CCC(=O)N1CCN(S(=O)(=O)c2ccc([N+](=O)[O-])cc2)CC1)N1CCOCC1 returned OX1R antag-1 48.4, CHO parental Ca inactive and OX1R antag-2 inactive.
Screening O=C(NCCN1CCOCC1)c1cccc(S(=O)(=O)N(Cc2ccccc2)c2ccccc2)c1 returned OX1R antag-1 inactive, CHO parental Ca inactive and OX1R antag-2 inactive.
O=C(Nc1ccc(F)c(Cl)c1)Nc1csc2ccccc12 was read as TRPML3 agonist inactive, GPR7 antag inactive, OX1R antag-1 67, CHO parental Ca 40, OX1R antag-2 50 and TRPN1 ag inactive.
CN1CCN(S(=O)(=O)c2cccc3nsnc23)CC1 was read as GPR7 antag inactive, OX1R antag-1 40, CHO parental Ca inactive and OX1R antag-2 inactive.
Cc1ccc([N+](=O)[O-])c(C(=O)N/N=C/c2cccnc2)c1 was read as TRPML3 agonist inactive, GPR7 antag inactive, OX1R antag-1 41.5, CHO parental Ca inactive, OX1R antag-2 inactive and TRPN1 ag inactive.
Cc1ccc(S(=O)(=O)N2CCN(C)CC2)c2nsnc12 was read as GPR7 antag inactive, OX1R antag-1 50, CHO parental Ca inactive and OX1R antag-2 inactive.
For Brc1cccc(-c2n[nH]c(-c3ccccc3)n2)c1 the results were TRPML3 agonist inactive, GPR7 antag inactive, OX1R antag-1 71.4, CHO parental Ca 96.5, OX1R antag-2 62.9 and TRPN1 ag inactive.
`COC(=O)c1ccc(COC(=O)c2ccccc2OC)cc1` gave TRPML3 agonist inactive, GPR7 antag inactive, OX1R antag-1 inactive, CHO parental Ca inactive, OX1R antag-2 inactive and TRPN1 ag inactive.
COC(=O)c1ccc(OCC(=O)c2ccccc2OC)cc1 was read as TRPML3 agonist inactive, GPR7 antag inactive, OX1R antag-1 45, CHO parental Ca inactive, OX1R antag-2 inactive and TRPN1 ag inactive.
For Cc1ccsc1/C=N/NC(=O)c1nnn(-c2nonc2N)c1CN(C)c1ccccc1 the results were GPR7 antag inactive, OX1R antag-1 50, CHO parental Ca inactive and OX1R antag-2 inactive.
`COc1cc(CC(=O)N(CC(C)C)C2CCS(=O)(=O)C2)cc(OC)c1OC` (centres undefined) gave OX1R antag-1 inactive, CHO parental Ca inactive and OX1R antag-2 inactive.
CCCn1c(SCC(=O)N(CC)CC)nnc1-c1ccncc1 was read as TRPML3 agonist inactive, GPR7 antag inactive, OX1R antag-1 inactive, CHO parental Ca inactive, OX1R antag-2 inactive and TRPN1 ag inactive.
`Cc1cccc(C(=O)N2CCN(c3ccc([N+](=O)[O-])c(N4CCOCC4)c3)CC2)c1` gave TRPML3 agonist inactive, GPR7 antag inactive, OX1R antag-1 75, CHO parental Ca inactive, OX1R antag-2 inactive and TRPN1 ag inactive.
For Cc1cc(C)c(C)c(S(=O)(=O)N2CCN(C(=O)c3cc(S(=O)(=O)N4CCOCC4)ccc3F)CC2)c1C the results were OX1R antag-1 inactive, CHO parental Ca inactive and OX1R antag-2 inactive.
`Cc1ccc[n+](CC(=O)Nc2ccc([N+](=O)[O-])cc2)c1` gave GPR7 antag inactive, OX1R antag-1 inactive, CHO parental Ca inactive and OX1R antag-2 inactive.
Screening CCc1ccc(S(=O)(=O)/N=C2\C=C(Nc3ccc(O)cc3)C(=O)c3ccccc32)cc1 returned GPR7 antag inactive, OX1R antag-1 inactive, CHO parental Ca inactive and OX1R antag-2 inactive.
Screening COc1ccc(CCNC(=O)C2CCC(=O)N2CCc2ccccc2)cc1OC (centres undefined) returned TRPML3 agonist inactive, GPR7 antag inactive, OX1R antag-1 inactive, CHO parental Ca inactive, OX1R antag-2 inactive and TRPN1 ag inactive.
For O=C1OCC2=C1C(c1ccc(F)cc1)c1cc3c(cc1N2)OCO3 (centres undefined) the results were TRPML3 agonist inactive, GPR7 antag 18.6 and TRPN1 ag inactive.
CCN(CC)S(=O)(=O)c1cccc(C(=O)N/N=C/c2ccc([N+](=O)[O-])o2)c1 was read as TRPML3 agonist inactive, GPR7 antag inactive, OX1R antag-1 72.8, CHO parental Ca inactive, OX1R antag-2 inactive and TRPN1 ag inactive.
